bCat nuc transl – beta-catenin nuclear translocation modulation; HeLa beta-catenin nuclear translocation, immunofluorescence imaging; nuclear translocation activity, % at 5 µM; actives 0.3% (n = 190,000);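 active = nuclear translocation activity above 50% at 5 µM, with a well cell count of 50 or more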;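 note: per-cell ratio of nuclear to cytoplasmic median beta-catenin stain intensity; plate controls were DMSO negative control for no effect and GSK-3 inhibitor IX positive control for full effect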
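Test system: human HeLa cell line; Doses: 5 µM primary, 0.02–20 µM confirmation; Incubation: 24 h compound exposure, 37°C; Detection: beta-catenin immunofluorescence imaging with DAPI; Read-out: beta-catenin nuclear/cytoplasmic ratio, % activation.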
IEC-6 cytotox – counter-screen for KLF5 inhibitors: cytotoxicity in IEC-6 cells; IEC-6 cytotoxicity, luminescence viability; inhibition, % at 5 µM; actives 0.78% (n = 290,000); in the data active = inhibition above about 22%;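 note: 0% = plate median of test compound wells and 100% = cytotoxic reference compound wells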
Ba/F3 V617F tox – lowers viability of Ba/F3 cells expressing EpoR and JAK2V617F. ATP luminescence. inhibition, % at 5.6 µM. actives 1.1% (n = 220,000);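 active = inhibition above the campaign mean plus 3 SD over all tested compounds, cut at about 24% in these data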;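 note: cytokine-independent growth of Ba/F3 cells driven by EpoR plus mutant JAK2; 0% = DMSO-treated cells and 100% = JAK inhibitor I control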
MT stabilizer – stabilizes microtubules in HeLa cells; HeLa tubulin immunostaining HCS, 24 h; share of cells brighter than vehicle mean+2SD; % tubulin-high responders, % at 10 µM; actives 0.83% (n = 200,000); AID 2205;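 active = plate Z-score above 3 for both tubulin-high and condensed-nucleus cell shares, with cell loss under 80%, at 10 µM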;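 note: anti alpha tubulin signal scored within the nucleus-defined area of each cell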
BaF3 parental – reduces parental Ba/F3 cell viability, JAK2V617F counter-screen; inhibition, % at 5.6 µM; actives 1.1% (n = 220,000); CellTiter-Glo ATP luminescence; AID 1486;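 active = inhibition above a per-campaign cutoff, the mean inhibition of all tested compounds plus 3 SD, cut at about 27% in these data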;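 note: 0% = DMSO wells and 100% = JAK Inhibitor I control wells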
KLF5 inhibitor – suppresses KLF5 promoter-driven expression. inhibition, % at 5 µM. AID 1700. actives 0.23% (n = 290,000). DLD-1 KLF5 promoter-luciferase reporter, luminescence;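 active = inhibition above a per-plate limit of that plate's mean compound inhibition plus 3 SD, cut at about 60% in these data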;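 note: 0% = DMSO wells and 100% = LY294002 at 200 µM; higher means less KLF5 promoter-driven luciferase light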
Active calls of the source: *. This is a sample that favours compounds with a hit; in the whole collection about 2.1% have one here.

For O=C(C1CCCO1)N1CCN(C(=S)Nc2ccc(F)c(Cl)c2)CC1 (configuration not stated) the results were bCat nuc transl 4, IEC-6 cytotox 3, Ba/F3 V617F tox 28*, MT stabilizer 2, BaF3 parental 27* and KLF5 inhibitor -24.
For CCCCOc1ccc(C2/C(=C(\O)c3ccc4c(c3)OCCO4)C(=O)C(=O)N2CCCN2CCOCC2)cc1 (configuration not stated) the results were IEC-6 cytotox 3 and KLF5 inhibitor -9.
CC(C)OCCCNC(=O)CCCC(=O)Nc1ccc(OCCc2ccccc2)cc1 was read as IEC-6 cytotox 3 and KLF5 inhibitor -13.
Screening Cc1cc(C)cc(N(CCC(=O)Nc2nnc(C3CC3)s2)S(=O)(=O)c2ccc(Cl)cc2)c1 returned bCat nuc transl -2, IEC-6 cytotox -3, Ba/F3 V617F tox -1, MT stabilizer 19*, BaF3 parental 4 and KLF5 inhibitor -24.
For CN(C)c1ccc(C(=O)c2ccccc2)cc1 the results were bCat nuc transl -12, IEC-6 cytotox 5, Ba/F3 V617F tox 4, MT stabilizer 3, BaF3 parental 7 and KLF5 inhibitor -109.
For COc1cc(CN2CCC(N3CCC(C(=O)N4CCCC4)CC3)CC2)cc2c1OCO2 the results were bCat nuc transl 0, IEC-6 cytotox -5, Ba/F3 V617F tox -3, MT stabilizer 4, BaF3 parental 3 and KLF5 inhibitor -22.
Screening COc1cc2c(cc1OC)CN(C(=O)CCOc1ccccc1C)CC2 returned IEC-6 cytotox 8 and KLF5 inhibitor 12.
`O=C(CSc1ccc2ccccc2c1)Nc1nc2ccccc2[nH]1` gave bCat nuc transl -3, IEC-6 cytotox 2, Ba/F3 V617F tox 2, MT stabilizer 4, BaF3 parental 7 and KLF5 inhibitor -20.
`CCCCCNc1nc2sc3c(c2c(=O)n1-c1cccc(Cl)c1)CCN(C)C3` gave bCat nuc transl 0, IEC-6 cytotox 5, Ba/F3 V617F tox 76*, BaF3 parental 68* and KLF5 inhibitor -10.
`O=C1CC(c2ccccc2Br)c2cc3c(cc2N1)CCC3` (configuration not stated) gave bCat nuc transl 1, IEC-6 cytotox -1, Ba/F3 V617F tox 0, MT stabilizer 21*, BaF3 parental 5 and KLF5 inhibitor -29.
CC1CC(C)CN(Cc2nc(N)nc(Nc3ccc4ccccc4c3)n2)C1 (configuration not stated) was read as bCat nuc transl 40, IEC-6 cytotox 12, Ba/F3 V617F tox 12, MT stabilizer 46*, BaF3 parental 12 and KLF5 inhibitor -25.
For Cc1nc(CSc2ccccc2)cc(=O)[nH]1 the results were bCat nuc transl -2, IEC-6 cytotox 2, Ba/F3 V617F tox 5, MT stabilizer 4, BaF3 parental 8 and KLF5 inhibitor -1.
COc1ccc(N2CC(C(=O)N[C@H](C(=O)NC3CCCCC3)C(C)C)CC2=O)cc1 (some centres not stated) was read as IEC-6 cytotox 4 and KLF5 inhibitor -5.
`Cc1nn(C(=O)C(C)N2C(=O)c3ccccc3C2=O)c(C)c1Br` (configuration not stated) gave bCat nuc transl -4, IEC-6 cytotox -4, Ba/F3 V617F tox -1, MT stabilizer 4, BaF3 parental 94* and KLF5 inhibitor -14.
Screening Cc1cc(NC(=O)CSc2nnc(-c3ccccc3Cl)o2)no1 returned IEC-6 cytotox -13 and KLF5 inhibitor -23.
Screening CCCOc1ccc(S(=O)(=O)n2cc(Br)c(=O)[nH]c2=O)cc1 returned bCat nuc transl -2, IEC-6 cytotox -2, Ba/F3 V617F tox 6, MT stabilizer 2, BaF3 parental 12 and KLF5 inhibitor -3.
`COc1ccc(N2C(N)=C(C#N)C(c3cccnc3)C3=C2CC(C)(C)CC3=O)cc1` (configuration not stated) gave bCat nuc transl 2, IEC-6 cytotox -4, Ba/F3 V617F tox -3, MT stabilizer 50*, BaF3 parental 5 and KLF5 inhibitor -16.
For Cn1ncc(C#N)c1NC(=O)C1CC(c2ccccc2Cl)=NO1 (configuration not stated) the results were bCat nuc transl 0, IEC-6 cytotox 0, Ba/F3 V617F tox 0, BaF3 parental 5 and KLF5 inhibitor -23.
`CCOc1ccc(CCNC(=O)CSc2nn(-c3ccc(C)c(Cl)c3)c(=S)s2)cc1OCC` gave bCat nuc transl 0, IEC-6 cytotox -4, Ba/F3 V617F tox -3, MT stabilizer 4, BaF3 parental 7 and KLF5 inhibitor -4.
`CCN(CC)S(=O)(=O)c1cc(NC(=O)COC(=O)c2ccc(NC(=O)CC#N)cc2)ccc1C` gave bCat nuc transl 0, IEC-6 cytotox 1, Ba/F3 V617F tox 0, MT stabilizer 2, BaF3 parental 6 and KLF5 inhibitor -35.
Screening Cc1c2ccccc2nc2c(F)c(NCCO)c(F)c(F)c12 returned bCat nuc transl 3, IEC-6 cytotox -4, Ba/F3 V617F tox 0, MT stabilizer 9, BaF3 parental 7 and KLF5 inhibitor -13.
For N#Cc1cc(-c2ccccc2)oc1NC(=O)c1ccccc1 the results were bCat nuc transl -3, IEC-6 cytotox -5, Ba/F3 V617F tox -2, MT stabilizer 44*, BaF3 parental 7 and KLF5 inhibitor 0.
CCN1CCN(CCCN(Cc2ccco2)C(=S)Nc2cc(Cl)ccc2C)CC1 was read as bCat nuc transl -2, IEC-6 cytotox 3, Ba/F3 V617F tox 63*, MT stabilizer 5, BaF3 parental 69* and KLF5 inhibitor -26.
`CCCCOc1ccc(Br)cc1CSC(=N)N` gave bCat nuc transl 9, IEC-6 cytotox 3, Ba/F3 V617F tox 30*, MT stabilizer 16, BaF3 parental 34* and KLF5 inhibitor -10.
`Cc1cc(C(=O)N2CCN(c3ccccc3)CC2)c(C)o1` gave bCat nuc transl -2, IEC-6 cytotox -3, Ba/F3 V617F tox -1, MT stabilizer 3, BaF3 parental 8 and KLF5 inhibitor -27.
`O=C(Nc1nc2ccccc2[nH]1)c1ccc([N+](=O)[O-])cc1` gave bCat nuc transl 0, IEC-6 cytotox 6, Ba/F3 V617F tox 5, MT stabilizer 3, BaF3 parental 3 and KLF5 inhibitor -87.
`COc1ccccc1NC(=O)N(Cc1ccco1)Cc1cc2cc(C)cc(C)c2[nH]c1=O` gave bCat nuc transl 33, IEC-6 cytotox 2, Ba/F3 V617F tox -4, MT stabilizer 26*, BaF3 parental 4 and KLF5 inhibitor -29.
For Cc1cc(Cl)ccc1N(CC(=O)N=Nc1c(O)[nH]c2ccccc12)S(C)(=O)=O the results were bCat nuc transl -2, IEC-6 cytotox -3, Ba/F3 V617F tox 2, MT stabilizer 1, BaF3 parental 6 and KLF5 inhibitor 2.
Screening CC(C)(C)c1ccc(Cn2cnc(-c3ccc([N+](=O)[O-])cc3)c2)cc1 returned bCat nuc transl -2, IEC-6 cytotox -2, Ba/F3 V617F tox -3, MT stabilizer 3, BaF3 parental 39* and KLF5 inhibitor -9.
CN(C)c1ccc(/C=C2\CCC/C(=C\c3ccccc3)C2=O)cc1 was read as bCat nuc transl 4, IEC-6 cytotox 3, Ba/F3 V617F tox -1, MT stabilizer 9.3*, BaF3 parental 5 and KLF5 inhibitor -39.
